# KCNK3 block – human KCNK3 channel inhibition, primary screen | hit rate 0.84% among 340,000 | AID 602410 | O14649 | B-score at 10 µM | CHO-KCNK3 thallium flux, FluxOR fluorescence; active compounds read low;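 active = B-score under library mean minus 4 SD, starting fluorescence ratio at most library mean plus 5 SD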;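 note: more negative B-score means stronger inhibition of thallium flux through KCNK3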
# KCNQ1 inh – inhibitors of human KCNQ1 potassium channel; P51787; CHO-K1 KCNQ1, FluxOR thallium flux fluorescence; active compounds read high; B-score at 10 µM; hit rate 1.3% among 310,000;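 active = compounds whose thallium flux B-score, printed positive for inhibition, exceeds three library SD while starting fluorescence stays within three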;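 note: channel opened by potassium depolarization with thallium stimulus after 20 min compound exposure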
# hERG rescue – shields human hERG channel from block by proarrhythmic agents; activation (rescue from dofetilide block), less the hit threshold, % at 10 µM; hit rate 0.51% among 310,000; CHO-hERG, FluxOR thallium flux, dofetilide IC70 present; Q12809;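 active = activation above the mean of controls blocked by dofetilide plus 5 SD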;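 note: thallium influx through hERG after potassium depolarization seen as dye fluorescence rise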
# KCNQ1 pot – potentiates or activates the human KCNQ1 potassium channel. hit rate 0.35% among 310,000. AID 2648. B-score at 10 µM. P51787. CHO-K1 KCNQ1, thallium flux FluxOR fluorescence; active compounds read high;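 active = fluorescence ratio B-score, a plate-corrected score, at least three library SD, with initial intensity B-score within 5 SD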
#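 assay system = CHO-K1 cells stably expressing KCNQ1 | medium = assay buffer, equal DMSO in all wells | timing = 37 °C overnight plating, 90-min dark dye load, 20-min compound pretreatment | measured by = kinetic FluxOR thallium fluorescence, 10-s 1-Hz baseline, 110-s post-stimulus read | measure = fluorescence change relative to baseline, converted to B score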
# KCNK9 inh – inhibitors of human KCNK9 two-pore domain potassium channel; B-score at 10 µM; Q9NPC2; HEK293 KCNK9, FluxOR thallium flux fluorescence; active compounds read low; hit rate 1.2% among 310,000;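 active = ratio B-score over 3 SD below the library mean, with starting fluorescence within 5 SD of its mean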;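 note: negative B-score means less thallium flux so channel inhibition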
# KCNK9 inh conf – human KCNK9 inhibitor confirmation. shares compounds with KCNK9 inh. HEK293 KCNK9 cells, FluxOR thallium flux fluorescence. inhibition, % at 10 µM. hit rate 43% among 4,900;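 active = thallium signal inhibited by more than 5 SD of the compound-free buffer control wells, on both duplicate plates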;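 note: 0% = assay buffer control wells without compound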
# Kir21 sel – selectivity of KCNK9 modulators against mouse Kir2.1 | shares compounds with KCNK9 inh | Kir2.1 cells, FluxOR thallium flux fluorescence | inhibition, % at 10 µM | hit rate 4% among 4,900 | AID 492993;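 active = thallium signal drop more than 5 SD beyond the mean of the no-compound control wells, seen in both duplicate plates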;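 note: signal is fluorescence rise after thallium addition divided by baseline fluorescence; plate controls were assay buffer only for no effect and full block by chlorpromazine control for full effect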
# Target sequence (P35561 whole entry, looked up): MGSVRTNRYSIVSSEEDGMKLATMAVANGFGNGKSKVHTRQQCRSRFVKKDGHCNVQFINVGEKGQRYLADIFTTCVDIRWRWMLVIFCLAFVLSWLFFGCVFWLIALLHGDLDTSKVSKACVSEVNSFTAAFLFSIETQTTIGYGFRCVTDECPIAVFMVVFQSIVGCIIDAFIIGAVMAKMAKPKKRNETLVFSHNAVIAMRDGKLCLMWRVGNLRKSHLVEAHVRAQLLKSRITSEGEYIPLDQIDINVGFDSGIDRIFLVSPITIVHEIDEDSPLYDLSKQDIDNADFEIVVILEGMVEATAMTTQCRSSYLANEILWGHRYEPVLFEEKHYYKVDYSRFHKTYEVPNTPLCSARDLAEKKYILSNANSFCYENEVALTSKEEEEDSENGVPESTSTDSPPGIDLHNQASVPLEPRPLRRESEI
# HEK293 Tl ctr – second counter-screen for KCNK9 modulators: effect in non-induced cells; shares compounds with KCNK9 inh; non-induced KCNK9-HEK293, FluxOR thallium flux; inhibition, % at 10 µM; hit rate 40% among 4,900;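 active = thallium signal drop beyond 5 SD of the untreated control mean, on both duplicate plates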;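 note: plate controls were buffer only IC0 wells for no effect and SID17386958 at its maximal inhibitory level for full effect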
# * hit, by the source's call; i = inactive; x = not tested or not shown. Shown are actives, neighbours in structure and some others; about 3.1% of the full set was active somewhere.
SMILES,KCNK3 block,KCNQ1 inh,hERG rescue,KCNQ1 pot,KCNK9 inh,KCNK9 inh conf,Kir21 sel,HEK293 Tl ctr
CC[C@]12c3[nH]c4cc(CCC(=O)N(C)C)ccc4c3CCN1C(=O)[C@@H](CC(=O)NC/C=C(\C)CCC=C(C)C)C[C@@H]2C(=O)N1CCN(C(=O)c2ccco2)CC1,i,x,x,x,x,x,x,x
CCN1C[C@@H]2[C@@H]3C(=O)N(Cc4ccccc4)C(=O)[C@@H]3[C@](CC)(C1=O)N2C(=O)c1ccc(Cl)c(Cl)c1,i,x,x,x,x,x,x,x
Cc1ccc(C(=O)N(CCc2ccccc2)Cc2ccccc2)cc1S(=O)(=O)N1CCOCC1,i,x,x,x,x,x,x,x
CCN(CC)S(=O)(=O)c1cnccc1N1CCN(c2cccc(Cl)c2)CC1,i,i,-1,i,-9.8*,36%*,i,27%*
CCOc1ccc(N(CC(=O)N/N=C/c2cc(Br)c(C)o2)S(C)(=O)=O)cc1,i,i,-4,i,i,x,x,x
NNC(=O)CSc1nc(-c2ccccc2)cn1-c1ccccc1,i,i,-5,i,i,x,x,x
Cc1cc(C(=O)C(C)Sc2cccc[n+]2[O-])c(C)n1-c1ccc(Cl)cc1 (stereo not given),i,i,-3,i,i,x,x,x
CCn1cc(/C=N\NC(=O)c2ccc3c(c2)c(C)c(C)n3Cc2ccccc2)c(C)n1,i,i,-3,i,-19*,68%*,i,27%*
COc1cc(/C=C2\C(=N)N3N=C(S(C)(=O)=O)SC3=NC2=O)cc(OC)c1OCCOc1ccccc1C,i,i,-31,i,i,i,i,i
COc1cc(NC(=NS(=O)(=O)c2ccccc2)c2ccccc2)ncn1,i,x,x,x,x,x,x,x
CCc1nc2ccccc2nc1N1CCN(S(=O)(=O)c2c(C)cc(Cl)cc2C)CC1,i,i,-10,i,i,i,i,i
CCOC(=O)C1(CCCc2ccccc2)CCN(C(=O)Cc2nonc2C)CC1,i,i,-3,i,i,i,i,i
Cn1c(SCc2ccccc2)nc(N)c(N=O)c1=O,i,i,-9,i,i,x,x,x
COc1ccc(-n2c(CCc3ccccc3)nnc2SCC(=O)c2ccccc2)cc1,i,i,-2,i,i,i,i,i
Cc1ccccc1NS(=O)(=O)c1cc(C(=O)N2CCc3ccccc3C2)ccc1C,i,i,-7,i,i,x,x,x
COc1ccc(NC(=O)CN(C)CC(=O)Nc2ccc3c(c2)CCC3)cc1,i,i,-8,i,i,x,x,x
Cc1cc2ccc3ccccc3c2cc1CN(C)C,i,i,-3,i,i,i,66%*,i
Cc1ccc(-c2csc(NC(=O)c3ccc(-c4ccccc4)cc3)n2)o1,i,i,-15,i,-9.7*,i,i,i
Cc1ccc(S(=O)(=O)NCCNc2ccc(Br)c(C)c2)cc1,i,x,x,x,x,x,x,x
O=C(c1cccs1)C1CCCN(Cc2nc(Cc3ccccc3F)no2)C1 (stereo not given),i,i,-10,i,i,i,i,i
O=C(NCc1ccccc1CN1CCCC1)c1ccc(Cl)c(N2CCCC2=O)c1,i,x,x,x,x,x,x,x
CCOC(=O)C1CCN(c2nc(-c3ccc(Br)cc3)nc3ccccc23)CC1,i,i,-12,i,-8.8*,i,i,22%*
CCCN(CCC)c1ccc(CC(=O)NC(C)Cc2ccccc2)cc1 (stereo not given),i,i,-6,i,i,i,i,i
CCOc1ccc(C(C)=O)cc1CSc1nnc(-c2ccoc2C)n1N,i,i,-9,i,-9.2*,45%*,i,30%*
Cc1ccc(CSCCNC(=O)CCSc2ccccc2)cc1,i,i,-9,i,i,x,x,x
SMILES,KCNK3 block,KCNQ1 inh,hERG rescue,KCNQ1 pot,KCNK9 inh,KCNK9 inh conf,Kir21 sel,HEK293 Tl ctr
CCCN1CCN(C(=S)Nc2sc(CC)cc2C(=O)OC)CC1,i,i,-13,i,i,i,i,i
O=C(NCCN1CCOCC1)c1ccc2c(c1)N(Cc1ccccc1F)C(=O)c1ccccc1S2,i,i,-14,i,i,x,x,x
CCOP(=O)(NC(c1ccccc1)c1nc2ccccc2[nH]c1=O)OCC (stereo not given),i,i,-9,i,i,x,x,x
Cc1nn(-c2ccccc2)c(Cl)c1/C=N/Nc1ccc(S(=O)(=O)Nc2ccccc2C(=O)O)cc1[N+](=O)[O-],i,i,-11,i,i,i,i,i
CC(=O)Nc1cc2c3c(cccc3c1)-c1ccccc1-2,i,x,x,x,x,x,x,x
CC(=O)N(C)C1(c2nnnn2CCOC(=O)Nc2cccc3ccccc23)CCCC1,i,i,-9,i,i,x,x,x
Cc1c(CCOC(=O)c2ccccc2)sc[n+]1CC(=O)c1ccc(Br)cc1,i,i,-17,i,i,x,x,x
COc1ccccc1NC(=O)c1cc(-c2cc(OC)c(OC)c(OC)c2)nc2ccccc12,i,i,-7,i,i,x,x,x
O=C(N/N=C/c1cn(-c2ccccc2)nc1-c1ccc(F)cc1)c1ccc2c(c1)OCO2,i,i,-24,i,-10*,55%*,i,i
COc1ccc(C(=O)Nc2cccc(NC(=O)c3cccs3)c2)cc1,i,i,-8,i,i,x,x,x
CCCCCCCOC1(c2ccccc2)OC(=O)c2ccccc21 (stereo not given),i,i,-16,i,-16*,70%*,i,48%*
Cc1cc(C(=O)NCC(=O)OC(C(=O)Nc2cc(C(F)(F)F)ccc2Cl)c2ccccc2)ccc1[N+](=O)[O-] (stereo not given),-9.5*,i,-6,i,-20*,62%*,i,32%*
O=C(Nc1cccc(NC(=O)c2ccc(Cl)cc2Cl)c1)c1cccnc1,i,i,-3,i,i,x,x,x
Cc1ccccc1N(CC(=O)N1CCOCC1)S(C)(=O)=O,i,i,-12,i,i,x,x,x
CCOC(=O)c1sc2nc(COC(=O)c3c(F)cccc3F)[nH]c(=O)c2c1C,i,i,-9,i,i,x,x,x
C=CCNc1nc(Cl)nc(Nc2ccc([N+](=O)[O-])cc2)n1,i,i,-2,i,i,x,x,x
CC(O)CNc1nc2sc3c(c2c(=O)n1CCc1ccccc1)CCCCC3 (stereo not given),i,i,-12,i,i,i,i,i
COc1cccc(C(=O)N2c3ccccc3Sc3ccccc32)c1,i,i,-8,i,-11*,58%*,i,48%*

# Screening results deposited in PubChem by Johns Hopkins Ion Channel Center.
